# Measured values: article PMC7449315 (Journal for Immunotherapy of Cancer, 2020)
# Experiment: phase I trial: safety and tolerability
# Type: in vivo, human
# Procedure, shortened: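 Fifteen patients were dosed orally twice daily (three per cohort, 100–800 mg). AEs, DLTs, physical exams, vital signs, ECGs and laboratory chemistry, hematology and coagulation were recorded from first dose to end of treatment. AEs were graded by the investigator using NCI CTCAE v4.03. DLTs were assessed in cycle 1 (days 1–28): grade ≥3 or immune-related non-hematologic events, and grade ≥4 hematologic events.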
smiles,measurement,setting,value
NS(=O)(=O)[C@H]1CC[C@](F)(CC[C@H]2c3ccccc3-c3cncn32)CC1 [M4112],Abdominal distension,100 mg two times per day (n=3),0 (0.0) n (%)
same,Abdominal pain,100 mg two times per day (n=3),0 (0.0) n (%)
same,Alanine aminotransferase increased,100 mg two times per day (n=3),0 (0.0) n (%)
same,Amylase increased,100 mg two times per day (n=3),0 (0.0) n (%)
same,Anemia of malignant disease,100 mg two times per day (n=3),0 (0.0) n (%)
same,Any AE,100 mg two times per day (n=3),3 (100) n (%)
same,Any SAE,100 mg two times per day (n=3),0 n (%)
same,Aspartate aminotransferase increased,100 mg two times per day (n=3),0 (0.0) n (%)
same,Blood alkaline phosphatase increased,100 mg two times per day (n=3),0 (0.0) n (%)
same,Blood creatine phosphokinase increased,100 mg two times per day (n=3),0 (0.0) n (%)
same,Blood creatinine increased,100 mg two times per day (n=3),0 (0.0) n (%)
same,Cough,100 mg two times per day (n=3),1 (33.3) n (%)
same,Decreased appetite,100 mg two times per day (n=3),1 (33.3) n (%)
same,Dehydration,100 mg two times per day (n=3),0 (0.0) n (%)
same,Diarrhea,100 mg two times per day (n=3),0 (0.0) n (%)
same,Dyspepsia,100 mg two times per day (n=3),2 (66.7) n (%)
same,Dysphagia,100 mg two times per day (n=3),1 (33.3) n (%)
same,Fatigue,100 mg two times per day (n=3),2 (66.7) n (%)
same,Fever,100 mg two times per day (n=3),0 (0.0) n (%)
same,Gamma-glutamyl transferase increased,100 mg two times per day (n=3),0 (0.0) n (%)
same,Hypercalcemia,100 mg two times per day (n=3),0 (0.0) n (%)
same,Lipase increased,100 mg two times per day (n=3),0 (0.0) n (%)
same,Lymphocyte count decreased,100 mg two times per day (n=3),0 (0.0) n (%)
same,Maculopapular rash,100 mg two times per day (n=3),1 (33.3) n (%)
same,Nausea,100 mg two times per day (n=3),1 (33.3) n (%)
same,Palmar-plantar erythrodysesthesia syndrome,100 mg two times per day (n=3),1 (33.3) n (%)
same,Platelet count decreased,100 mg two times per day (n=3),0 (0.0) n (%)
same,Tumor pain,100 mg two times per day (n=3),0 (0.0) n (%)
same,Vomiting,100 mg two times per day (n=3),2 (66.7) n (%)
same,Abdominal distension,200 mg two times per day (n=3),0 (0.0) n (%)
same,Abdominal pain,200 mg two times per day (n=3),0 (0.0) n (%)
same,Alanine aminotransferase increased,200 mg two times per day (n=3),0 (0.0) n (%)
same,Amylase increased,200 mg two times per day (n=3),0 (0.0) n (%)
same,Anemia of malignant disease,200 mg two times per day (n=3),0 (0.0) n (%)
same,Any AE,200 mg two times per day (n=3),3 (100) n (%)
same,Any SAE,200 mg two times per day (n=3),0 n (%)
same,Aspartate aminotransferase increased,200 mg two times per day (n=3),0 (0.0) n (%)
same,Blood alkaline phosphatase increased,200 mg two times per day (n=3),0 (0.0) n (%)
same,Blood creatine phosphokinase increased,200 mg two times per day (n=3),1 (33.3) n (%)
same,Blood creatinine increased,200 mg two times per day (n=3),0 (0.0) n (%)
same,Cough,200 mg two times per day (n=3),1 (33.3) n (%)
same,Decreased appetite,200 mg two times per day (n=3),0 (0.0) n (%)
same,Dehydration,200 mg two times per day (n=3),1 (33.3) n (%)
same,Diarrhea,200 mg two times per day (n=3),1 (33.3) n (%)
same,Dyspepsia,200 mg two times per day (n=3),0 (0.0) n (%)
same,Dysphagia,200 mg two times per day (n=3),0 (0.0) n (%)
same,Fatigue,200 mg two times per day (n=3),0 (0.0) n (%)
same,Fever,200 mg two times per day (n=3),1 (33.3) n (%)
same,Gamma-glutamyl transferase increased,200 mg two times per day (n=3),0 (0.0) n (%)
same,Hypercalcemia,200 mg two times per day (n=3),1 (33.3) n (%)
same,Lipase increased,200 mg two times per day (n=3),1 (33.3) n (%)
same,Lymphocyte count decreased,200 mg two times per day (n=3),1 (33.3) n (%)
same,Maculopapular rash,200 mg two times per day (n=3),0 (0.0) n (%)
same,Nausea,200 mg two times per day (n=3),1 (33.3) n (%)
same,Palmar-plantar erythrodysesthesia syndrome,200 mg two times per day (n=3),0 (0.0) n (%)
same,Platelet count decreased,200 mg two times per day (n=3),1 (33.3) n (%)
same,Tumor pain,200 mg two times per day (n=3),0 (0.0) n (%)
same,Vomiting,200 mg two times per day (n=3),1 (33.3) n (%)
same,Abdominal distension,400 mg two times per day (n=3),1 (33.3) n (%)
same,Abdominal pain,400 mg two times per day (n=3),1 (33.3) n (%)
same,Alanine aminotransferase increased,400 mg two times per day (n=3),1 (33.3) n (%)
same,Amylase increased,400 mg two times per day (n=3),1 (33.3) n (%)
same,Anemia of malignant disease,400 mg two times per day (n=3),1 (33.3) n (%)
same,Any AE,400 mg two times per day (n=3),3 (100) n (%)
same,Any SAE,400 mg two times per day (n=3),1 (33.3) n (%)
same,Aspartate aminotransferase increased,400 mg two times per day (n=3),0 (0.0) n (%)
same,Blood alkaline phosphatase increased,400 mg two times per day (n=3),0 (0.0) n (%)
same,Blood creatine phosphokinase increased,400 mg two times per day (n=3),1 (33.3) n (%)
same,Blood creatinine increased,400 mg two times per day (n=3),1 (33.3) n (%)
same,Cough,400 mg two times per day (n=3),1 (33.3) n (%)
same,Decreased appetite,400 mg two times per day (n=3),1 (33.3) n (%)
same,Dehydration,400 mg two times per day (n=3),0 (0.0) n (%)
same,Diarrhea,400 mg two times per day (n=3),0 (0.0) n (%)
same,Dyspepsia,400 mg two times per day (n=3),0 (0.0) n (%)
same,Dysphagia,400 mg two times per day (n=3),1 (33.3) n (%)
same,Fatigue,400 mg two times per day (n=3),1 (33.3) n (%)
same,Fever,400 mg two times per day (n=3),0 (0.0) n (%)
same,Gamma-glutamyl transferase increased,400 mg two times per day (n=3),0 (0.0) n (%)
same,Hypercalcemia,400 mg two times per day (n=3),1 (33.3) n (%)
same,Lipase increased,400 mg two times per day (n=3),0 (0.0) n (%)
same,Lymphocyte count decreased,400 mg two times per day (n=3),0 (0.0) n (%)
same,Maculopapular rash,400 mg two times per day (n=3),1 (33.3) n (%)
same,Nausea,400 mg two times per day (n=3),0 (0.0) n (%)
same,Palmar-plantar erythrodysesthesia syndrome,400 mg two times per day (n=3),1 (33.3) n (%)
same,Platelet count decreased,400 mg two times per day (n=3),0 (0.0) n (%)
same,Tumor pain,400 mg two times per day (n=3),1 (33.3) n (%)
same,Vomiting,400 mg two times per day (n=3),0 (0.0) n (%)
same,dose reductions due to AEs (one grade 3 diarrhea and one grade 3 rash after the DLT period),600 mg two times per day,Two patients
same,Abdominal distension,600 mg two times per day (n=3),1 (33.3) n (%)
same,Abdominal pain,600 mg two times per day (n=3),1 (33.3) n (%)
same,Alanine aminotransferase increased,600 mg two times per day (n=3),0 (0.0) n (%)
same,Amylase increased,600 mg two times per day (n=3),1 (33.3) n (%)
same,Anemia of malignant disease,600 mg two times per day (n=3),1 (33.3) n (%)
same,Any AE,600 mg two times per day (n=3),3 (100) n (%)
same,Any SAE,600 mg two times per day (n=3),1 (33.3) n (%)
